Experimental data gathered from unrelated publications.
Protocols differ between the studies behind these lines.
Read-out: metabolic stability

SMILES	species	medium	concentration	pH	setting	half-life [min]
O=C(Nc1cncc(-c2nc3ccccc3o2)c1)c1ccc(N2CCNCC2)c([N+](=O)[O-])c1	CD-1 mouse	liver microsomes	1 µM	pH 7.4	–	> 110
CCN(CC)CCNC(=O)c1c(C)[nH]c(/C=C2\C(=O)Nc3ccc(F)cc32)c1C	mouse	liver microsomes	1 µM	pH 7.4	–	12.8
CCOC(=O)C1=C(C)N/C(=C/c2cc(C)n(-c3ccc(S(=O)(=O)C(F)(F)F)cc3)c2C)C1=O	mouse	liver microsomes	1 µM	–	–	30
CC(C)NCC(O)COc1cccc2ccccc12 (stereo not drawn)	mouse	liver microsomes	1 µM	–	–	11.5
CCOC(=O)C1=C(C)N/C(=C/c2cc(C)n(-c3cccc(OC)c3)c2C)C1=O	mouse	liver microsomes	1 µM	–	–	12
CCS(=O)(=O)Nc1cccc(-c2cn(C)c(=O)c3ccccc23)c1	mouse	liver microsomes	–	–	–	11
C=CC(=O)Nc1cccc(-n2nc3c(=O)[nH]nc(N)c3c2-c2oc3ccc(C)cc3c2C)c1	nude mouse	blood	1 µM	–	whole blood	134
O=C(N[C@H](Cc1c[nH]c2ccccc12)C(=O)Nc1ccncc1)c1ccc(-c2ccc(F)c(F)c2)cc1F	mouse	liver microsomes	–	–	–	39
CCCCOC(=O)NS(=O)(=O)c1sc(CC(C)C)cc1-c1ccc2c(c1)CN(C(C)=O)C2	mouse	liver microsomes	1 µM	pH 7.4	–	1.8
COC(=O)c1csc(C(=O)c2c[nH]c3ccccc23)n1	mouse	liver microsomes	–	–	–	11
C/C=C/C[C@H](C)[C@@H](OC)[C@@H](C)[C@H](O)C[C@H]1OC(=O)C=C[C@H]1CC	mouse	liver microsomes	–	–	–	< 15
O=S(=O)(Nc1cccc(-c2nnn[nH]2)c1)c1cc(C(F)(F)F)cc(C(F)(F)F)c1	mouse	liver microsomes	–	–	–	535
O=C(Nc1ccc2sc(-c3ccc(F)c(F)c3)nc2c1)N1CC[C@H](F)C1	mouse	liver microsomes	1.5 µM	–	–	≥ 60
O=S(=O)(Nc1cccc(-c2nnn[nH]2)c1)c1ccc(Cl)c2nonc12	mouse	liver microsomes	–	–	–	81
NC(=O)C1CCN(c2nnc(-c3ccc4c(c3)OCCCO4)s2)CC1	mouse	liver microsomes	1 µM	–	–	> 30
CCOC(=O)C1=C(C)N/C(=C/c2cc(C)n(-c3ccc(SC(F)(F)F)cc3)c2C)C1=O	mouse	liver microsomes	1 µM	–	–	23
CCCCOC(=O)NS(=O)(=O)c1sc(CC(C)C)cc1-c1cccc2c1CN(C(C)=O)C2	mouse	liver microsomes	1 µM	pH 7.4	–	6.9
O=c1ccc2ccc(O)cc2o1	mouse	liver S9	2 µM	pH 7.4	–	4.71
CC[C@@H]1C=CC(=O)O[C@@H]1C[C@@H](OC)[C@H](C)[C@H](OC)[C@@H](C)Cc1ccc(F)cc1	mouse	liver microsomes	–	–	–	< 2.3
O=S(=O)(Nc1cccc(-c2nnn[nH]2)c1)c1ccc(Cl)c(Cl)c1Cl	mouse	liver microsomes	–	–	–	192

SMILES	species	medium	concentration	pH	setting	half-life [min]
CCOC(=O)C1=C(C)N/C(=C/c2ccn(-c3ccccc3C(F)(F)F)c2)C1=O	mouse	liver microsomes	1 µM	–	–	11
CNC(=O)[C@H](Cc1c[nH]cn1)NC(=O)CN(CC(=O)O)Cc1ccccc1	male mouse	liver microsomes	1 µM	pH 7.4	–	> 40
CCOC(=O)NS(=O)(=O)c1sc(CC(C)C)cc1-c1ccc2c(c1)CN(C)C(=O)C2	mouse	liver microsomes	1 µM	pH 7.4	–	23
CO[C@@H](C[C@H]1C(C)=CC[C@@H]2[C@]3(C)C[C@H](O[C@@H]4O[C@@H](C)[C@H](OC(=O)c5cccc(O)c5)[C@@H](O[C@@H]5O[C@H](CO)[C@@H](O)[C@H](O)[C@H]5NC(C)=O)[C@H]4O)[C@@H](O)C(C)(C)[C@H]3CC[C@]21C)[C@H](N)C(=O)O.O=C(O)C(F)(F)F	mouse	hepatocytes	1 µM	–	–	296
CCCN(C)Cc1cc(-c2[nH]c3cccc(F)c3c(=O)c2C)ccc1Cc1ccc(OC(F)(F)F)cc1	mouse	liver microsomes	–	–	–	3.47
COc1cc2[nH]c(C#N)cc2c(C)c1CN1CCC(Nc2ncnc3sc(CC(F)(F)F)cc23)CC1	CD-1 mouse	liver microsomes	1 µM	pH 7.4	–	> 30
N=C(N)N1CC=C(c2coc(C(=O)Nc3ccc(C4=CCN(C(=N)N)CC4)c(F)c3)c2)CC1	CD-1 mouse	liver microsomes	1 µM	–	–	> 60
CCOC(=O)C1=C(C)N/C(=C/c2cc(C)n(-c3ccncc3)c2C)C1=O	mouse	liver microsomes	1 µM	–	–	29
O=C(O)CN(CCCc1ccccc1)CC(=O)N[C@H](CO)Cc1c[nH]cn1	male mouse	liver microsomes	1 µM	pH 7.4	–	> 40
NC1(c2ccc(-c3nc4ccn5c(=O)[nH]nc5c4cc3-c3ccccc3)cc2)CCC1	CD-1 mouse	liver microsomes	1 µM	pH 7.4	–	85.8
CC1=C(C(N)=O)C(=O)/C(=C\c2cc(C)n(-c3ccccc3C(F)(F)F)c2C)N1	mouse	liver microsomes	1 µM	–	–	19
COc1ccc([C@@H](O)[C@@H](CN2CCCC2)NC(=O)CC2Cc3ccccc3C2)cc1F	CD-1 mouse	liver microsomes	1 µM	pH 7.4	–	2.7
CCCC[S+]([O-])c1sc2nc(-c3cccs3)ccc2c1N (stereo not drawn)	female CD-1 mouse	liver S9	2 µM	pH 7.5	–	13
C=CC(=O)Nc1ccc(N2CCC[C@@H](Nc3ncc(Cl)c(-c4c[nH]c5ccccc45)n3)C2)cc1	mouse	liver microsomes	–	–	–	7.2
CN1CCN(Cc2cc(CNC3(c4ccccc4F)CCCC3)ccc2O)CC1	mouse	liver microsomes	4.6 µM	pH 7.5	–	12
CCOC(=O)C1=C(C)N/C(=C/c2cc(C)n(-c3ccc(SC)cc3)c2C)C1=O	mouse	liver microsomes	1 µM	–	–	26
C=CC(=O)Nc1cc(OC)c(N2CCC[C@@H](Nc3ncc(Cl)c(-c4c[nH]c5ccccc45)n3)C2)cc1C	mouse	liver microsomes	–	–	–	4.3
N=c1c2c(-c3ccccc3)c(-c3ccccc3)n(CCc3ccccc3)c2ncn1[C@H]1CC[C@H](O)CC1	male CD-1 mouse	liver microsomes	1 µM	pH 7.4	–	> 120
CC1=C(C(=O)OCc2ccccc2)C(=O)/C(=C\c2cc(C)n(-c3ccccc3C(F)(F)F)c2C)N1	mouse	liver microsomes	1 µM	–	–	3.1
